# Assay outcomes (PubChem BioAssay)
# NS3 helicase inh = inhibitors of HCV NS3 helicase, primary screen, biochemical, Cy5 molecular beacon fluorescence. 290,000 compounds, 0.56% hits. inhibition, % at 10.9 µM. NS3 helicase DNA unwinding. Hepatitis C virus NS3 helicase. AID 1800, 2009;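 active means inhibition above the mean of all tested compounds plus 3 SD, set per campaign, cut at about 35% in these data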;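 further: 0% = DMSO wells and 100% = thioflavine S control wells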
#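 Assay system: hepatitis C virus NS3 helicase domain fragment enzyme. Also added: annealed dual-labelled DNA beacon duplex, ATP-started. Timing: 1 h reaction at 25 °C, ATP-initiated. Technique: Cy5 fluorescence at 0 and 60 min, beacon hairpin quenching. Evaluation: % inhibition of unwinding. Replication: one well per compound.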
# UBC9 SUMO inh = inhibitors of in vitro SUMOylation cascade, primary screen, biochemical, HTRF, uHTS; HTRF SUMOylation assay, SAE1/SAE2 + UBC9; AID 2006, 2009; SUMO-conjugating enzyme UBC9 (Homo sapiens), P63279; inhibition, % at 35 µM; 290,000 compounds, 0.36% hits; in the data active means inhibition above about 50%, passing the limit was not always enough
# Target sequence (P63279 whole entry, looked up): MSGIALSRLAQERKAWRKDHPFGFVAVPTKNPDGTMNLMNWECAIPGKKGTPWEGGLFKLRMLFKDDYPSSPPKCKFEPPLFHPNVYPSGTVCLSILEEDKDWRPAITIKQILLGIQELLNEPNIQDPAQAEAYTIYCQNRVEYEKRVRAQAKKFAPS
# HCV core dimer = inhibitors of HCV core protein dimerization, primary screen, biochemical, TR-FRET, high-throughput; 300,000 compounds, 0.33% hits; AID 1899, 2009; TR-FRET GST/Flag-core106 dimerization, 1536-well; inhibition, % at 5 µM;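 active means inhibition above the mean of all tested compounds plus 3 SD, set per screening campaign, cut at about 45% in these data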
#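 Assay system – GST-tagged and Flag-tagged HCV core protein residues 1-106 · Quantity – core106 proteins, GST 13.5 nM and Flag 17 nM · Benchmarks – unlabelled core106 and no-GST-core106 wells · Read-out basis – percent inhibition of core106 dimerization signal · Detection – time-resolved FRET, ex 340 nm, em 617 and 671 nm · Schedule – 4 h at 22.5 °C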
# EBNA-1 inh = EBNA-1 DNA-binding inhibitors, primary screen, biochemical, fluorescence polarization; 300,000 compounds, 0.34% hits; AID 1950, 2009; inhibition, % at 14.8 µM; in the data active means inhibition above about 28%
# ZTA DNA inh = blocks Epstein-Barr virus ZTA, an EBNA-1 counter-screen; P03206; ZTA-DNA binding, fluorescence polarization; inhibition, % at 11 µM; 320,000 compounds, 0.15% hits; AID 2234; in the data active means inhibition above about 33%
# Target sequence (P03206 whole entry, looked up): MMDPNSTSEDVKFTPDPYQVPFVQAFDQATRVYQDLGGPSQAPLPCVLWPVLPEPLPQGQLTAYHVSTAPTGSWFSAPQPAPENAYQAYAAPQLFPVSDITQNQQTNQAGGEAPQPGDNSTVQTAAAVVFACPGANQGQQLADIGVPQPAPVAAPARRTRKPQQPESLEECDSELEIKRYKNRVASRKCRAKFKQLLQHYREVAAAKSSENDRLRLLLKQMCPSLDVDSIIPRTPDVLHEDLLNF
# Zta DNA confirm = EBV Zta binding to ZRE DNA, inhibitors, confirmation, biochemical, fluorescence polarization, triplicate; shares compounds with ZTA DNA inh; AID 2361, 2010; inhibition, % at 11.1 µM; 320 compounds, 30% hits;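 active means mean inhibition across triplicate runs above the hit threshold derived for the original primary screen, cut at about 33% in these data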;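 further: 0% = Zta with DMSO and 100% = wells lacking Zta protein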
# EBNA-1 counter = EBNA-1 DNA-binding inhibition, counter-screen for ZTA inhibitor project, biochemical, fluorescence polarization; 320 tested, under 10 active; AID 2362, 2010; inhibition, % at 14.8 µM; shares compounds with ZTA DNA inh; call rule not given here
# * = called active by the depositor; · = no result given; + = active, no number. Only some compounds are listed: those with a hit (about 1.4% of all), similar ones and a draw of the others.
SMILES,NS3 helicase inh,UBC9 SUMO inh,HCV core dimer,EBNA-1 inh,ZTA DNA inh,Zta DNA confirm,EBNA-1 counter
COC(=O)[C@]1(Cc2ccccc2)N[C@H](c2ccc(-c3ccc(F)cc3)cc2)[C@@H]2C(=O)N(C)C(=O)[C@@H]21,·,·,17.7,0.6,7.5,·,·
Cc1cc2c(cc1C)C(c1ccccc1Br)CC(=O)N2 (stereo not drawn),-2.5,-0.2,13.7,3.6,33.2*,-4.9,-5.5
Nc1nnnn1/N=C/c1ccc(F)cc1,-5.8,8.0,0.2,-6.1,51.9*,-1.0,-16.5
O=C1C=C(N2CCOCC2)c2ccccc2C1=O,2.1,95.6*,16.6,-4.9,53.9*,68.1*,-11.4
CN1CCc2c(sc3c2C(=O)NC(c2ccccn2)N3)C1 (stereo not drawn),8.2,1.8,0.1,17.1,40.3*,9.4,3.2
Cc1ccccc1OCc1nnc(SCC(=O)NCc2ccco2)n1C,4.5,17.7,0.0,12.9,35.0*,-8.4,0.3
COc1cc(C#Cc2c(-c3cncn3C)n(C)c3ccc(-c4ccc(OC)c(OC)c4)cc23)cc(OC)c1,·,·,·,·,37.8*,35.9*,7.3
CC(C)c1ccc(O)c(C(=O)c2cnn(-c3ccccc3)c2)c1,·,·,3.2,-0.9,-6.9,·,·
CC(C)Oc1ccc(Cl)cc1Nc1nc(NCCO)nc(N2CCCC2)n1,·,·,-22.5,8.7,10.7,·,·
O=C(NNC(=S)NC(=O)c1ccccc1)c1ccc([N+](=O)[O-])cc1,13.1,-6.1,-9.2,13.6,-15.7,·,·
Cc1ccc(C)c(S(=O)(=O)Nc2cc(SCC(=O)O)c(O)c3ccccc23)c1,17.2,80.4,-17.9,7.6,-2.5,·,·
Cc1cccc2c1NC(C)CC2C (stereo not drawn),-4.4,22.8,-0.3,20.7,97.4*,11.9,-7.2
C#CCOCCOCCOCCNc1nc(N2CCN(C(=O)CCCCCCCCCCNC(=O)Cn3cc(CCCCCN)nn3)CC2)nc(N2CCN(C(=O)CCCCCCCCCCNC(=O)[C@@H](CCSC)n3cc(CCO)nn3)CC2)n1,·,·,-6.2,8.4,80.4*,24.1,-0.4
CCOc1ccc(/C=C2\SC(=S)NC2=O)cc1OC,34.5,16.2,2.3,8.4,10.4,·,·
Cc1ccc2nc(-c3ccc(SCC(=O)Nc4nnc(C)s4)nc3)[nH]c2c1,-26.4,46.5,-1.0,19.1,-0.1,·,·
CN(CC(=O)Nc1ccc(Cl)c(Cl)c1)CC(=O)Nc1ccc2c(c1)OCO2,·,·,·,·,+,-2.2,-6.9
OC(CNCCC1C=Nc2ccccc21)Cn1c2ccc(Cl)cc2c2cc(Cl)ccc21 (stereo not drawn),-64.5,-10.7,1.2,5.8,52.5*,51.4*,2.6
CCOC(=O)C1(Cc2ccccc2)CCN(Cc2cccn2-c2nccs2)CC1,-11.1,-18.8,6.5,-0.5,34.1*,-13.4,-8.5
N#Cc1c(NC(=O)CSc2nnc(-c3ccccc3)o2)sc2c1CCCC2,26.2,-3.8,-23.3,-2.4,9.7,·,·
COc1ccc(-c2nc(N)n(C(=O)c3cccs3)n2)cc1,-18.5,12.1,3.2,9.8,79.0*,-6.2,-9.7
COCCNC(=O)c1cc(-c2ccccc2)nn1CC1CC(c2cccnc2)=NO1 (stereo not drawn),·,·,-3.3,9.0,+,3.4,0.1
Cc1ccc(-c2cc(C(=O)NCCCN3CCOCC3)c3ccc(Cl)c(C)c3n2)cc1,-42.6,-10.4,-11.3,-6.1,34.0*,0.7,-3.6
O=C(N/N=C/c1cc(Br)cc(Cl)c1O)c1ccc2c(c1)OCO2,·,·,1.1,-3.5,1.1,·,·
CC1CCN(C(=O)COC(=O)c2n[nH]c(=O)c3ccccc23)CC1,·,·,·,·,35.6*,-0.8,-7.2
CC(C)(C)n1nnnc1C(c1cccc(C#N)c1)N1CCCc2ccccc21 (stereo not drawn),-4.0,24.5,1.1,13.2,44.1*,1.4,0.8
